Assay results published in ChEMBL document CHEMBL2169835, “Flavonoid dimers as novel, potent antileishmanial agents” (J Med Chem, 2012).
Calls of active or inactive are those of the source. The calls are words filed in the database; no cut-off is given here.

Experiments:
[1] = tested on: Leishmania donovani; assay: Antimicrobial activity against wild-type Leishmania donovani AG83 promastigote assessed as inhibition of parasite growth after 72 hrs by MTS assay; format: functional, organism-based; conditions: AG83, 72 h
Summary of the method: (§1)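 Promastigotes were grown in Schneider's medium pH 6.9 with 10% heat-inactivated FBS at 27 °C, seeded at 1 × 10^5 per well, and exposed to serial concentrations for 72 h at 27 °C. Compounds were in DMSO (≤1% final) or water. MTS:PMS (20:1) was added for 4 h, then OD490 was read.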

[2] = Therapeutic index, ratio of IC50 for mouse PEM cells to IC50 for wild-type Leishmania donovani AG83 promastigote; format: cell-based; conditions: read-out: Ratio IC50
Summary of the method: (§2)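 Index is PEM cytotoxicity IC50 over promastigote IC50. For PEM, cells were seeded at 2 × 10^4 per well in supplemented DMEM, given graded doses for 72 h at 37 °C, 5% CO2, and read by MTS survival.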

[3] = tested on: Leishmania donovani; assay: Antimicrobial activity against SSG-resistant Leishmania donovani 39 promastigote assessed as inhibition of parasite growth after 72 hrs by MTS assay; format: functional, organism-based; conditions: Leishmania donovani, 39, 72 h
Summary of the method: as §1, with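 “read. Survival was % of untreated control; IC50 = concentration halving OD; N = 1−4.” for “read.”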

[4] = Cytotoxicity against mouse Peritoneal macrophages cells after 72 hrs by MTS assay; format: cell-based; conditions: Peritoneal macrophage cell
Summary of the method: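 Primary mouse peritoneal elicited macrophages were seeded at 2 × 10^4 cells per well in DMEM with 10% heat-inactivated FBS. They were exposed to graded doses for 72 h at 37 °C in 5% CO2. Survival was read by MTS/PMS tetrazolium reduction (OD 490 nm) relative to untreated control. The IC50 was the concentration halving OD. Results are mean ± SEM of 1–4 independent experiments.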

[5] = tested on: RAW264.7; assay: Cytotoxicity against mouse RAW264.7 cells after 72 hrs by MTS assay; format: cell-based; conditions: RAW264.7, 72 h
Summary of the method: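 RAW 264.7 murine macrophage line was plated at 1 × 10^4 cells per well in supplemented DMEM. Cells received a graded compound series for 72 h at 37 °C, 5% CO2, with a maximum of 1% DMSO. Viability was measured by MTS with PMS coupling at OD 490 nm, as percent of untreated control. The IC50 was the concentration reducing OD by half, given as mean ± SEM, N = 1–4.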

[6] = tested on: Leishmania donovani; assay: Antimicrobial activity against SSG-resistant Leishmania donovani 39 amastigote infected in mouse peritoneal macrophages assessed as inhibition of parasite growth after 72 hrs by Giemsa staining method; format: functional, organism-based; conditions: Leishmania donovani, 39, 72 h
Summary of the method: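 Mouse peritoneal elicited macrophages were seeded on coverslips at 1 × 10^5 cells per well in DMEM with 10% heat-inactivated FBS and left to attach overnight. They were infected overnight with late-log Ld39 promastigotes (parasite:macrophage 20:1) at 37 °C, 5% CO2, then washed. Compounds were applied for 72 h at 37 °C. Giemsa-stained amastigotes per 100 macrophages gave IC50; N = 1−3.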

[7] = Therapeutic index, ratio of IC50 for mouse Peritoneal macrophages to IC50 for SSG-resistant Leishmania donovani 39 promastigote; conditions: read-out: Ratio IC50; summary of the method: as §2
[8] = tested on: Leishmania donovani; assay: Selectivity ratio of IC50 for Leishmania donovani promastigote to IC50 for SSG-resistant Leishmania donovani 39 amastigote infected in mouse peritoneal macrophages; format: functional
[9] = Therapeutic index, ratio of IC50 for mouse Peritoneal macrophages to IC50 for pentamidine-resistant Leishmania donovani AG83PentR50 promastigote; conditions: read-out: Ratio IC50; summary of the method: as §2
[10] = tested on: Leishmania donovani; assay: Antimicrobial activity against pentamidine-resistant Leishmania donovani AG83PentR50 promastigote assessed as inhibition of parasite growth after 72 hrs by MTS assay; format: functional, organism-based; conditions: AG83PentR50, 72 h
Summary of the method: as §1, with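 “read. Survival was % of untreated control; IC50 = concentration halving OD; N = 1−4.” for “read.”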

[11] = Therapeutic index, ratio of IC50 for mouse Peritoneal macrophages to IC50 for SSG-resistant Leishmania donovani 39 amastigote infected in mouse peritoneal macrophages; conditions: read-out: Ratio IC50
[12] = tested on: Leishmania donovani; assay: Antimicrobial activity against axenically grown Leishmania donovani amastigotes; format: functional, organism-based
[13] = Therapeutic index, ratio of IC50 for rat L6 cells to IC50 for Leishmania donovani; format: cell-based; conditions: L6 cells (cytotoxicity) versus Leishmania donovani, read-out: Ratio IC50
[14] = tested on: L6; assay: Cytotoxicity against rat L6 cells; format: cell-based
[15] = tested on: Leishmania donovani; assay: Antimicrobial activity against SSG-resistant Leishmania donovani 39 amastigote infected in mouse peritoneal macrophages assessed as inhibition of parasite growth at 5 uM after 3 days by Giemsa staining method; format: functional, organism-based
Summary of the method: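 Coverslip-grown peritoneal macrophages were infected 24 h at 37 °C with late-log Ld39 promastigotes (20:1), washed, then exposed to 5 μM compound for 3 days at 37 °C, with a DMSO solvent control. Giemsa staining was scored as percentage of macrophages infected and amastigotes per 100 macrophages.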

[16] = tested on: Leishmania donovani; assay: Ratio of isoginkgetin IC50 to compound IC50 for axenically grown Leishmania donovani amastigotes; format: functional
[17] = tested on: Leishmania donovani; assay: Selectivity ratio of IC50 for compound-resistant Leishmania donovani AG83PentR50 promastigote to IC50 for wild-type Leishmania donovani AG83 promastigote; format: functional

IC50 [12] [µM] | Compound | IC50 [1] [µM] | selectivity ratio [2] | IC50 [3] [µM] | IC50 [4] [µM] | IC50 [5] [µM] | IC50 [6] [µM] | selectivity ratio [7] | Ratio IC50 [8] | selectivity ratio [9] | IC50 [10] [µM] | selectivity ratio [11] | selectivity ratio [13] | IC50 [14] [µM] | inhibition [15] | Ratio IC50 [16] | Ratio IC50 [17]
– | O=c1cc(-c2ccc(O)c(O)c2)oc2cc(O)cc(O)c12 [LUTEOLIN] | 114 | 0.7 | 89 | 77.7 | 43.2 | 7.7 | 0.9 | 12 | 0.9 | 90.9 | 10.1 | – | – | – | – | –
– | O=c1c(O)c(-c2ccc(O)c(O)c2)oc2cc(O)cc(O)c12 [QUERCETIN] | 103 | > 1 | > 100 | > 100 | 95.6 | 6 | > 1 | 17 | > 1.4 | 69.6 | > 16.7 | – | – | – | – | –
1.9 | COc1ccc(-c2cc(=O)c3c(O)cc(O)c(-c4cc(-c5cc(=O)c6c(O)cc(O)cc6o5)ccc4OC)c3o2)cc1 [ISOGINKGETIN] | – | – | – | – | – | – | – | – | – | – | – | 5.8 | 11 | – | – | –
– | sodium stibogluconate | – | – | – | – | – | – | – | 11 | – | – | – | – | – | – | – | –
– | O=c1cc(-c2ccc(OCCOCCN(CCOCCOc3ccc(-c4cc(=O)c5ccccc5o4)cc3)Cc3ccncc3)cc2)oc2ccccc12 | 0.2 | > 440 | 0.21 | > 88 | > 100 | 0.63 | > 419 | – | > 677 | 0.13 | > 140 | – | – | Active | 3 | –
– | N=C(N)c1ccc(OCCCCCOc2ccc(C(=N)N)cc2)cc1 [PENTAMIDINE] | 13.9 | 2.2 | 5.3 | 30.4 | 30 | > 30 | 5.7 | – | 0.6 | 54.8 | < 1 | – | – | – | – | 3.9
